# Test system: Plasmodium falciparum
# Assay: Minimum inhibitory concentration against schizont maturation in Plasmodium falciparum NF-54
# Format: functional
# How it was run: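 Rieckmann micro-assay with P. falciparum NF-54 cultured in RPMI-1640 (25 mM HEPES, 1% D-glucose, 0.23% NaHCO3, 10% heat-inactivated human serum), sorbitol-synchronized to ring stage. Start at ~1% parasitaemia, 3% haematocrit; compounds 0.25–50 µg/mL in duplicate, 37 °C candle jar, 36–40 h. Giemsa smears scored by microscopy; MIC = lowest concentration blocking complete maturation to schizonts.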
row,SMILES,MIC
1,CN1CCN(c2nc(-c3ccncc3)cc(-c3ccc(Cl)cc3)n2)CC1,2 µg/mL
2,COc1ccc(-c2cc(-c3ccncc3)nc(N3CCN(c4ccccc4)CC3)n2)cc1,2 µg/mL
3,c1ccc(-c2cc(-c3ccncc3)nc(N3CCN(c4ccccc4)CC3)n2)cc1,10 µg/mL
4,COc1cc(-c2cc(-c3ccncc3)nc(N3CCN(Cc4ccccc4)CC3)n2)cc(OC)c1OC,10 µg/mL
5,COc1cc(OC)c(-c2cc(-c3ccncc3)nc(N3CCN(C)CC3)n2)cc1OC,2 µg/mL
6,COc1cc(-c2cc(-c3ccncc3)nc(N3CCN(c4ccccc4)CC3)n2)cc(OC)c1OC,50 µg/mL
7,Clc1ccc(-c2cc(-c3ccncc3)nc(N3CCN(Cc4ccccc4)CC3)n2)cc1,10 µg/mL
8,COc1cc(OC)c(-c2cc(-c3ccncc3)nc(N3CCN(c4ccccc4)CC3)n2)cc1OC,10 µg/mL
9,COc1cc(OC)c(-c2cc(-c3ccncc3)nc(N3CCN(Cc4ccccc4)CC3)n2)cc1OC,2 µg/mL
10,CSc1ccc(-c2cc(-c3ccncc3)nc(N3CCN(Cc4ccccc4)CC3)n2)cc1,2 µg/mL
11,c1ccc(CN2CCN(c3nc(-c4ccccc4)cc(-c4ccncc4)n3)CC2)cc1,2 µg/mL
12,CSc1ccc(-c2cc(-c3ccncc3)nc(N3CCN(c4ccccc4)CC3)n2)cc1,10 µg/mL
13,Cc1ccc(-c2cc(-c3ccncc3)nc(N3CCN(c4ccccc4)CC3)n2)cc1C,2 µg/mL
14,O=[N+]([O-])c1cccc(-c2cc(-c3ccncc3)nc(N3CCN(Cc4ccccc4)CC3)n2)c1,2 µg/mL
15,COc1ccc(OC)c(-c2cc(-c3ccncc3)nc(N3CCN(c4ccccc4)CC3)n2)c1,2 µg/mL
16,COc1cc(-c2cc(-c3ccncc3)nc(N3CCN(C)CC3)n2)cc(OC)c1OC,10 µg/mL
17,Clc1ccc(-c2cc(-c3ccncc3)nc(N3CCN(c4ccccc4)CC3)n2)cc1,10 µg/mL
18,O=[N+]([O-])c1cccc(-c2cc(-c3ccncc3)nc(N3CCN(c4ccccc4)CC3)n2)c1,10 µg/mL
19,Cc1ccc(-c2cc(-c3ccncc3)nc(N3CCN(Cc4ccccc4)CC3)n2)cc1,2 µg/mL
20,CCc1nc(N)nc(N)c1-c1ccc(Cl)cc1 [PYRIMETHAMINE],10 µg/mL
21,Cc1ccc(-c2cc(-c3ccncc3)nc(N3CCN(c4ccccc4)CC3)n2)cc1,1 µg/mL

# The remaining molecules from weak to strong by MIC, led by results:
row,MIC,SMILES
1,1 µg/mL,COc1ccc(-c2cc(-c3ccncc3)nc(N3CCN(Cc4ccccc4)CC3)n2)cc1
2,1 µg/mL,Cc1ccc(-c2cc(-c3ccncc3)nc(N3CCN(C)CC3)n2)cc1
3,1 µg/mL,CSc1ccc(-c2cc(-c3ccncc3)nc(N3CCN(C)CC3)n2)cc1
4,1 µg/mL,Cc1ccc(-c2cc(-c3ccncc3)nc(N3CCN(Cc4ccccc4)CC3)n2)cc1C
5,1 µg/mL,CN1CCN(c2nc(-c3ccccc3)cc(-c3ccncc3)n2)CC1
6,1 µg/mL,COc1ccc(-c2cc(-c3ccncc3)nc(N3CCN(C)CC3)n2)cc1
7,1 µg/mL,COc1ccc(OC)c(-c2cc(-c3ccncc3)nc(N3CCN(Cc4ccccc4)CC3)n2)c1
8,1 µg/mL,CN1CCN(c2nc(-c3ccncc3)cc(-c3cccc([N+](=O)[O-])c3)n2)CC1
9,0.5 µg/mL,Cc1ccc(-c2cc(-c3ccncc3)nc(N3CCN(C)CC3)n2)cc1C
10,0.5 µg/mL,COc1ccc(OC)c(-c2cc(-c3ccncc3)nc(N3CCN(C)CC3)n2)c1

# Reference: ChEMBL document CHEMBL1139633, “Antimalarial activity and synthesis of new trisubstituted pyrimidines” (2005)
